Test results from ChEMBL document CHEMBL1275331, “Discovery of a novel 5-HT(3) antagonist/5-HT(1A) agonist 3-amino-5,6,7,8-tetrahydro-2-{4-[4-(quinolin-2-yl)piperazin-1-yl]butyl}quinazolin-4(3H)-one (TZB-30878) as an orally bioavailable agent for irritable bowel syndrome” (J Med Chem, 2010).
Active and inactive are the calls of the source. The calls are words filed in the database; no cut-off is given here.

Columns and labels:
Rattus norvegicus [1] = experiment: […] activity in rat assessed as inhibition of 5HT-induced bradycardia at 10 ug/kg, iv by von Benzold-Jarisch reflex assay; assay type: functional
[2] = Drug level in Sprague-Dawley rat blood at 3 mg/kg, po after 2 hrs by HPLC analysis; assay type: ADME, organism-based; set-up: dose 3 mg/kg, route oral; conditions: whole blood, read-out: Drug uptake
Procedure, shortened: (§1)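 Total compound concentration was measured in brain and blood at 2, 4 and 8 h after a single oral 3 mg/kg dose. Brain/blood ratio was also derived. Values are mean ± SD of three rats.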

[3] = Drug level in Sprague-Dawley rat blood at 3 mg/kg, po after 8 hrs by HPLC analysis; assay type: ADME, organism-based; set-up: dose 3 mg/kg, route oral; conditions: whole blood, read-out: Drug uptake; procedure, shortened: as §1
[4] = Drug level in Sprague-Dawley rat brain at 3 mg/kg, po after 8 hrs by HPLC analysis; assay type: ADME, organism-based; set-up: dose 3 mg/kg, route oral; conditions: read-out: Drug uptake; procedure, shortened: as §1
[5] = Drug level in Sprague-Dawley rat brain at 3 mg/kg, po after 4 hrs by HPLC analysis; assay type: ADME, organism-based; set-up: dose 3 mg/kg, route oral; conditions: read-out: Drug uptake; procedure, shortened: as §1
Rattus norvegicus [6] = experiment: Induction of 5HT1A receptor-mediated lower lip retraction behavior in rat at 10 mg/kg, iv after 30 mins; assay type: functional, organism-based; set-up: dose 10 mg/kg
Procedure, shortened: (§2)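 Rats were conditioned to test procedures over 2 weeks and acclimated to the test cage for 1 h. Vehicle was saline containing diluted HCl. Lower lip retraction and flat body posture were scored on a 0–3 scale at 5, 10, 20 and 30 min after dosing.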

[7] = Ratio of drug level in brain to blood in Sprague-Dawley rat at 3 mg/kg, po after 4 hrs; assay type: ADME, organism-based; set-up: dose 3 mg/kg, route oral
Procedure, shortened: (§3)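 Rats dosed 3 mg/kg orally; total compound levels measured in brain and blood at 2, 4 and 8 h, brain/blood ratio derived. Mean ± SD of three rats.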

[8] = target: T1, 5-hydroxytryptamine receptor 1A (Homo sapiens, UniProt P08908); experiment: Agonist activity at human cloned 5HT1A receptor expressed in CHO cells assessed as stimulation of [35S]GTPgammaS binding after 30 mins by liquid scintillation counting; assay type: functional, cell-based
T1 sequence (P08908 whole entry): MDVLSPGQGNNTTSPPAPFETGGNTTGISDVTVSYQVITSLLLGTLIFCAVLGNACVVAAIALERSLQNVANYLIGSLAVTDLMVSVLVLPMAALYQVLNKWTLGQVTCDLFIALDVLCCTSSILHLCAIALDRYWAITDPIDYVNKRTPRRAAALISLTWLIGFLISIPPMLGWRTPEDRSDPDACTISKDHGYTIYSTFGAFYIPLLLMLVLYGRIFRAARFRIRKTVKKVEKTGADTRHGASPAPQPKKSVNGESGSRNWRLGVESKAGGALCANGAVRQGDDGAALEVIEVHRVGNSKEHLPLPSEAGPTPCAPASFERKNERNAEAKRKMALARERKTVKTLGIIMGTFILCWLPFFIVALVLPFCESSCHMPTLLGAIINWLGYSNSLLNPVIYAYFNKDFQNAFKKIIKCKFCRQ
Procedure, shortened: (§4)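 Membranes from CHO cells expressing human 5-HT1A were diluted in 20 mM HEPES/3 mM MgCl2/120 mM NaCl, pH 7.4. They were preincubated with 20 μM GDP and test drug for 20 min at 30 °C, then held on ice for 15 min. [35S]GTPγS (100 pM) was added for 30 min at 30 °C. Samples were filtered, washed with cold HEPES/MgCl2 buffer, and bound radioactivity counted; EC50 and Emax reported.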

[9] = target: T1, 5-hydroxytryptamine receptor 1A; experiment: Displacement of [3H]8-OH-DPAT from human 5HT1A receptor expressed in CHO cells by liquid scintillation counting; assay type: cell-based
Procedure, shortened: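 CHO-cell membranes with human 5-HT1A were incubated with 0.25 nmol/L [3H]8-OH-DPAT (final) for 60 min at 27 °C. Buffer: 50 mM Tris-HCl, 10 mM MgSO4, 0.5 mM EDTA, 0.1% ascorbic acid, pH 7.4. Compound came from 270 μmol/L DMSO stock, diluted in buffer. Filtration was through GF/C presoaked in 0.3% polyethyleneimine, with two cold Tris washes. Run in duplicate or triplicate; percent inhibition of binding calculated.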

[10] = Ratio of drug level in brain to blood in Sprague-Dawley rat at 3 mg/kg, po after 2 hrs; assay type: ADME, organism-based; set-up: dose 3 mg/kg, route oral; procedure, shortened: as §3
[11] = target: 5-hydroxytryptamine receptor 2A (Rattus norvegicus) (UniProt P14842); experiment: Inhibition of rat 5HT2 receptor AT 0.1 uM
[12] = target: T2, 5-hydroxytryptamine receptor 3A (Cavia porcellus) (UniProt O70212); experiment: Inhibition of 5HT3 receptor-mediated contraction of guinea pig ileum at 1 umol/L after 20 mins relative to control; assay type: tissue-based
T2 sequence (whole entry): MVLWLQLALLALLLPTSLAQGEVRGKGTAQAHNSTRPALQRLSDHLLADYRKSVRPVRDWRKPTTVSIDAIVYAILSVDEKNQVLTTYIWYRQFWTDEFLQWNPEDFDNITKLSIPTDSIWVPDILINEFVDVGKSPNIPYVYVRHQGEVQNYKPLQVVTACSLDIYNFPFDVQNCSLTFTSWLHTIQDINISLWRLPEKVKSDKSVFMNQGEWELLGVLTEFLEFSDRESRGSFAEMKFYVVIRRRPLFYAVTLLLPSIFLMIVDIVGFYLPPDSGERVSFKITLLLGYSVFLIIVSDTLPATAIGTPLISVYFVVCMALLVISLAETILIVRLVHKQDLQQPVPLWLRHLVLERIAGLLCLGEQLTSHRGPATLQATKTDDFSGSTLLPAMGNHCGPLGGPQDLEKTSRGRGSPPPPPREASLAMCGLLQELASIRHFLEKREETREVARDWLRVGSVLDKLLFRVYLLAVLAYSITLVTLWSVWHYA
Procedure, shortened: (§5)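 Ileum strips in Tyrode solution at 37 °C, gassed 5% CO2/95% O2, isotonic contractions under 1 g load. After at least 3 stable contractions to 10 μM 2-methyl-5-HT, tissue exposed to compound or DMSO vehicle for 20 min, then 10 μM 2-methyl-5-HT re-added; contraction expressed as % inhibition of control.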

Rattus norvegicus [13] = experiment: Induction of 5HT1A receptor-mediated behavioral activity in rat assessed as appearance of flat body posture at 10 mg/kg, iv after 30 mins; assay type: functional, organism-based; set-up: dose 10 mg/kg; procedure, shortened: as §2
[14] = Ratio of drug level in brain to blood in Sprague-Dawley rat at 3 mg/kg, po after 8 hrs; assay type: ADME, organism-based; set-up: dose 3 mg/kg, route oral; procedure, shortened: as §3
[15] = target: T3, 5-hydroxytryptamine receptor 3A (Homo sapiens, UniProt P46098); experiment: Displacement of [3H]BRL-43694 from human 5HT3 receptor expressed in HEK293 cells by liquid scintillation counting; assay type: cell-based
T3 sequence (P46098 whole entry): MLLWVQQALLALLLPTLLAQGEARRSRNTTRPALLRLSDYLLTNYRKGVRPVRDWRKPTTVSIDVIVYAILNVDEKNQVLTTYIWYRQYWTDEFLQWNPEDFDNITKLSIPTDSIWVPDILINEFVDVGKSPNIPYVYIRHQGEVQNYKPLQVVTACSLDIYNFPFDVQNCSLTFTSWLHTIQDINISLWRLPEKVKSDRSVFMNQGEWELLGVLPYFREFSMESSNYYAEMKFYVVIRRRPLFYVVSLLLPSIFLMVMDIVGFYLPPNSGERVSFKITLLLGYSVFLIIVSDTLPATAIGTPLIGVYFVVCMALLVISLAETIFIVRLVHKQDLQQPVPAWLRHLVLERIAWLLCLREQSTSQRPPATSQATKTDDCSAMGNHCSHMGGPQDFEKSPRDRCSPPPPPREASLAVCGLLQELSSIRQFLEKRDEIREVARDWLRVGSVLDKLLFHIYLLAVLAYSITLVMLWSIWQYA
Procedure, shortened: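 HEK-293 membranes expressing human 5-HT3 were incubated with 0.5 nmol/L [3H]BRL-43694 (final) for 60 min at 25 °C. Buffer: 50 mM Tris-HCl, 5 mM MgCl2, 1 mM EDTA, pH 7.5. Compound came from 270 μmol/L DMSO stock, diluted in buffer. Filtration was through GF/B presoaked in 0.5% polyethyleneimine, with two cold Tris washes. Run in duplicate or triplicate; percent inhibition calculated.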

[16] = Drug level in Sprague-Dawley rat brain at 3 mg/kg, po after 2 hrs by HPLC analysis; assay type: ADME, organism-based; set-up: dose 3 mg/kg, route oral; conditions: read-out: Drug uptake; procedure, shortened: as §1
[17] = target: Adrenergic receptor alpha-1 (Rattus norvegicus) (UniProt P15823+P23944+P43140); experiment: Inhibition of rat alpha1 adrenergic receptor at 0.1 uM
[18] = target: T4, 5-hydroxytryptamine receptor 1A (Homo sapiens) (UniProt P08908); experiment: Agonist activity at human cloned 5HT1A receptor expressed in CHO cells assessed as stimulation of [35S]GTPgammaS binding at 900 uL after 30 mins by liquid scintillation counting; assay type: functional, cell-based; procedure, shortened: as §4
T4 sequence (whole entry): T1 sequence (P08908 whole entry)

Rattus norvegicus [19] = experiment: Effect on 5HT1A receptor-mediated hypothermic effect in rat assessed as change in rectal temperature at 10 mg/kg, iv after 30 mins; assay type: functional, organism-based; set-up: dose 10 mg/kg
Procedure, shortened: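 Rats were conditioned over 2 weeks and acclimated to the cage for 1 h before dosing (vehicle: saline with diluted HCl). Rectal temperature was recorded with a thermistor probe inserted 3 cm, before and 30 min after administration. The change in temperature was reported.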

[20] = Drug level in Sprague-Dawley rat blood at 3 mg/kg, po after 4 hrs by HPLC analysis; assay type: ADME, organism-based; set-up: dose 3 mg/kg, route oral; conditions: whole blood, read-out: Drug uptake; procedure, shortened: as §1
[21] = target: T2, 5-hydroxytryptamine receptor 3A (Cavia porcellus); experiment: Inhibition of 5HT3 receptor-mediated contraction of guinea pig ileum at 0.1 umol/L after 20 mins relative to control; assay type: tissue-based; procedure, shortened: as §5
Rattus norvegicus [22] = experiment: Reduction in wrap restraint stress-induced defecation in rat diarrhea-predominant irritable bowel syndrome model at 1 to 10 mg/kg, po administered 1 hr prior to induction of stress; assay type: functional, organism-based
Procedure, shortened: (§6)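 Lightly anesthetized rats had upper bodies wrapped with adhesive tape, then returned to observation cages; feces counted 1 h after wrapping. Compound or vehicle given orally 1 h before restraint; unwrapped animals as normal group. n = 8 per group, mean (SD); Wilcoxon and nonparametric Dunnett's tests.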

Rattus norvegicus [23] = experiment: Reduction in wrap restraint stress-induced defecation in rat diarrhea-predominant irritable bowel syndrome model at 30 to 100 mg/kg, po administered 1 hr prior to induction of stress; assay type: functional, organism-based; procedure, shortened: as §6

Sequence of 5-hydroxytryptamine receptor 2A (Rattus norvegicus) (P14842 whole entry): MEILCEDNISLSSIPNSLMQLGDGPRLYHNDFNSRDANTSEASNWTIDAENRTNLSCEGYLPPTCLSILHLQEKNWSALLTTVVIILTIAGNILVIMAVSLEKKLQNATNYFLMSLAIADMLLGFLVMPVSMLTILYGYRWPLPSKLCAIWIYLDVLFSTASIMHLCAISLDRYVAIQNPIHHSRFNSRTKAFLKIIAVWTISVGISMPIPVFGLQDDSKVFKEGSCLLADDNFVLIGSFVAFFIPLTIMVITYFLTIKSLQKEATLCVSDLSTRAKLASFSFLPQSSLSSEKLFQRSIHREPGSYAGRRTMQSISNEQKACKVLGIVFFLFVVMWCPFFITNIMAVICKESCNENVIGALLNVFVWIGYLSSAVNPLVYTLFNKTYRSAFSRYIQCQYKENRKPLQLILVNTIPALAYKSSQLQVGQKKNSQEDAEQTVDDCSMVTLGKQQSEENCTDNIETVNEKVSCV

Structure (SMILES)	inhibition in vivo at 0.01 mg/kg (Rattus norvegicus [1])	concentration at 2 h [2]	concentration at 8 h [3]	concentration at 8 h [4]	concentration at 4 h [5]	Activity (Rattus norvegicus [6])	Kp at 4 h [7]	EC50 [8]	IC50 [9]	Kp at 2 h [10]	inhibition [12]	Activity (Rattus norvegicus [13])	Kp at 8 h [14]	IC50 [15]	concentration at 2 h [16]	Emax [18]	deltaT (Rattus norvegicus [19])	concentration at 4 h [20]	further results
Nn1c(CCCCN2CCN(c3ccc4ccccc4n3)CC2)nc2ccccc2c1=O	21.9%	97.4 nM	28.3 nM	204 nM	367 nM	Active	6.59	30.7 nM	< 10 nM	7.11	90.1%	Active	7.65	45.7 nM	685 nM	94.7%	-1.9 °C	55.5 nM	inhibition [11]: 78%; inhibition [17]: 63%
CC(=O)N1CCc2c(sc3nc(SCCCN4CCN(c5ccc6ccccc6n5)CC4)n(N)c(=O)c23)C1	77%	56 nM	8.98 nM	2.96 nM	12.9 nM	Active	0.357	2.5 nM	2.5 nM	0.332	97.6%	Active	0.338	77.6 nM	18.7 nM	84.8%	-0.1 °C	36.1 nM	inhibition [21]: 79.9%
Cc1[nH]cnc1CN1CCc2c(c3ccccc3n2C)C1=O																			inhibition (Rattus norvegicus [22]): Active
O=C1[C@@H]2[C@H]3CC[C@H](C3)[C@@H]2C(=O)N1CCCCN1CCN(c2ncccn2)CC1																			inhibition (Rattus norvegicus [23]): inactive
